The values below come from paper PMC6045394 (ACS Omega, 2017).

Data set [1] has as its system P. falciparum chloroquine-resistant (W2) strain. As to the kind of experiment: In vitro schizonticidal activity, ELISA antiHRPII assay. Format: cell-based, Plasmodium falciparum. Conditions: for SI (selectivity index) P.f. W2: SI = IC50 WI-26-VA4/IC50 P. falciparum strain W2. In a few lines:
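W2 parasites grown in human erythrocytes in RPMI 1640 with human plasma, sorbitol-synchronized, plated at 0.05% parasitemia and 1.5% hematocrit. Triplicate drug dilutions for 72 h, freeze-thaw, anti-HRPII ELISA; IC50 is the mean of three assays. WI-26-VA4 fibroblasts: 1:10 serial dilutions (0.1% DMSO), 48 h, MTT read at 550 nm, triplicate. SI = fibroblast IC50 / W2 IC50.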
(ELISA stands for enzyme-linked immunosorbent assay.)

For data set [2], the system named is human lung fibroblast cell line WI-26-VA4. As to the kind of experiment: In vitro cytotoxicity test, MTT colorimetric assay. Format: cell-based. The note with it: WI26VA4, 48 h, read-out: IC50 (μM) ± SD Wi-26VA4. (Formazan colour is commonly taken as a measure of viable cells.)
Data set [3] concerns P. falciparum chloroquine-sensitive (3D7) strain. Description: In vitro schizonticidal activity, ELISA antiHRPII assay. It counts as cell-based, Plasmodium falciparum. Conditions: for IC50: Plasmodium falciparum, 3D7, 72 h, read-out: IC50 (μM) ± SD P.f. 3D7.
The test system of data set [4] is S. typhimurium strain TA98. As to the kind of experiment: Ames/Salmonella mutagenicity assay. Format: cell-based, Salmonella typhimurium. Conditions: with and without metabolic activation (S9), 16.7 to 77.5 μM. An outline of the steps: (§1)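 Microsuspension protocol: overnight cultures (1 × 10^9 cells/mL) concentrated 10× by centrifugation, then exposed to five concentrations (TA100 6.7–30.9 μM; TA98 16.7–77.5 μM), with or without S9, 90 min at 37 °C. Plated in histidine/biotin top agar on minimal glucose agar; his+ revertants counted after 48 h at 37 °C. DMSO negative control; MI = treated/control revertants, MI ≥ 2 mutagenic.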

In data set [5] the test system is S. typhimurium strain TA100. Description: Ames/Salmonella mutagenicity assay. It counts as cell-based, Salmonella typhimurium. The note with it: with and without metabolic activation (S9), 6.7 to 30.9 μM. An outline of the steps: as §1
Data set [6] has as its system RKO-AS45-1 human cell line. As to the kind of experiment: Alkaline comet assay. Format: cell-based. Conditions: 17.7 μM vs 2.5 μM.
The subject of data set [7] is RKO-AS45-1 human cell line. As to the kind of experiment: CBMN. It counts as cell-based. The note with it: 2.5 to 17.7 μM.

Regarding `CCN(CC)CCCC(C)Nc1ccnc2cc(Cl)ccc12` (stereo not shown) [CQ, chloroquine, reference compound], in data set [1], the “SI (selectivity index) P.f. W2” value was greater than 250. In addition, the IC50 is greater than 100 µM in data set [2] and 0.18 ± 0.05 µM in data set [3].

With `FCCCCCCCCCCOCCCc1cccnc1` [Compound 7, 3-(3-((10-Fluorodecyl)oxy)propyl)pyridine], the “induction of gene mutations (Ames)” value in data set [4] and in data set [5] was “not able to induce gene mutations” in each case. Also, the “increase of in vitro antimalarial activity compared to compound 5c” value in data set [1] (P. falciparum W2) is recorded as 5.8 fold. The “SI (selectivity index) P.f. W2” value in data set [1] came out at 11.2. The figures for the IC50 in data set [2] and in data set [3] were 28.2 ± 3.7 µM and 2.3 ± 0.15 µM, respectively. Further, the “genotoxic concentration relative to IC50 against P. falciparum” value in data set [6] was “about seven times higher”. Besides, the “nuclear division index (NDI)” value in data set [7] is given as “None of the concentrations assessed affected the nuclear division index (NDI) values”. For the same compound, the frequency of micronuclei entry in data set [7] (3 h exposure) is “altered only at concentrations higher than the IC50”. Moreover, the “SI (selectivity index) P.f. 3D7” value in data set [3] (SI = IC50 WI-26-VA4/IC50 P. falciparum strain 3D7) is reported as 12.2.

As a reminder, the IC50 is the concentration that gives 50% inhibition.
